Test results reported in ChEMBL document CHEMBL2384939, “Synthesis of pyrazolo[1,5-a]pyrimidine linked aminobenzothiazole conjugates as potential anticancer agents” (Bioorg Med Chem Lett, 2013).
pIC50: −log10 of the molar value. Activity calls are given as the source filed them. The rule behind the calls is not given here.

Tests used:
A549 [1] = experiment: Induction of apoptosis in human A549 cells assessed as DNA fragmentation at 2 uM after 48 hrs by agarose gel electrophoresis; format: functional, cell-based
How it was run: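 A549 cells (1×10^6) seeded in six-well plates for 24 h, then exposed to 2 µM compound or roscovitine for 48 h and pelleted. Lysate treated with SDS and RNase-A (2 h, 56 °C), then proteinase K (2 h, 37 °C). DNA precipitated with ammonium acetate/cold ethanol, dissolved in TE, and laddering resolved on 2% agarose gel against a 50 bp marker.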

A549 [2] = experiment: Induction of apoptosis in human A549 cells assessed as activation of caspase-3 at 1 to 2 uM after 48 hrs by ELISA relative to control; format: functional, cell-based
How it was run: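 A549 lung cancer cells exposed to 1 and 2 µM compound for 48 h, with roscovitine as positive control. Pellets lysed for 15 min, and supernatant caspase-3 activity read by a commercial colorimetric kit relative to untreated control. Values are mean ± SD of two experiments run in triplicate.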

A549 [3] = experiment: Induction of apoptosis in human A549 cells assessed as formation of apoptotic bodies at 2 uM after 48 hrs by Hoechst staining assay; format: functional, cell-based
How it was run: (§1)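 A549 cells (10,000 per 18-mm coverslip) grown 24 h, then given 2 µM compound for 48 h, with 0.001% DMSO vehicle and roscovitine controls. Hoechst 33258 (0.5 mg/mL) in 4% paraformaldehyde was added for 30 min. Randomly chosen fields were imaged by fluorescence microscopy and apoptotic cells scored manually by cytoplasmic condensation, apoptotic bodies and nuclear fragmentation.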

A549 [4] = experiment: Induction of apoptosis in human A549 cells assessed as nuclear fragmentation at 2 uM after 48 hrs by Hoechst staining assay; format: functional, cell-based; how it was run: as §1
A549 [5] = experiment: Induction of apoptosis in human A549 cells assessed as cytoplasmic condensation at 2 uM after 48 hrs by Hoechst staining assay; format: functional, cell-based; how it was run: as §1
A549 [6] = experiment: Induction of apoptosis in human A549 cells assessed as reduction of Cdk1 expression at 2 uM after 48 hrs by Western blot analysis; format: functional, cell-based
How it was run: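 5×10^5 A549 cells grown 24 h, then treated with 2 µM compound for 48 h. Lysis in ice-cold RIPA with protease inhibitors, protein by Bradford, 50 µg per lane on 12% SDS-PAGE, PVDF transfer. Probed overnight at 4 °C with mouse monoclonal anti-Cdk1, β-actin as loading control, chemiluminescent detection.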

A549 [7] = experiment: Cell cycle arrest at human A549 cells assessed as accumulation at G2/M phase at 1 uM after 48 hrs by propidium iodide-staining-based FACS flow cytometric analysis (reference value: 13.17%); format: functional
A549 [8] = experiment: Cell cycle arrest at human A549 cells assessed as accumulation at G2/M phase at 2 uM after 48 hrs by propidium iodide-staining-based FACS flow cytometric analysis (reference value: 13.17%); format: functional
A549 [9] = experiment: Cell cycle arrest at human A549 cells assessed as accumulation at S phase at 1 uM after 48 hrs by propidium iodide-staining-based FACS flow cytometric analysis (reference value: 4.48%); format: functional
A549 [10] = experiment: Cell cycle arrest at human A549 cells assessed as accumulation at S phase at 2 uM after 48 hrs by propidium iodide-staining-based FACS flow cytometric analysis (reference value: 4.48%); format: functional
A549 [11] = experiment: Cell cycle arrest at human A549 cells assessed as accumulation at G0/G1 phase at 1 uM after 48 hrs by propidium iodide-staining-based FACS flow cytometric analysis (reference value: 81.33%); format: functional
HeLa = experiment: Cytotoxicity against human HeLa cells after 48 hrs by MTT assay; format: functional, cell-based
How it was run: (§2)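 MTT assay: […] were plated in DMEM with 10% FBS and incubated for 24 h at 37 °C under CO2. Compounds diluted in culture medium were added alongside a vehicle control for 48 h. MTT (10 µl of a 5 mg/ml stock) was added for a further 4 h. The supernatant was then removed, the formazan dissolved in DMSO, and absorbance read at 540 nm. IC50 was derived.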

MDA-MB-468 = experiment: Cytotoxicity against human MDA-MB-468 cells after 48 hrs by MTT assay; format: functional; details: MDA-MB-468, 48 h
T47D = experiment: Cytotoxicity against human T47D cells after 48 hrs by MTT assay; format: functional
Hs-578T = experiment: Cytotoxicity against human Hs578T cells after 48 hrs by MTT assay; format: functional
MDA-MB-231 = experiment: Cytotoxicity against human MDA-MB-231 cells after 48 hrs by MTT assay; format: functional; details: MDA-MB-231, 48 h
MCF7 = experiment: Cytotoxicity against human MCF7 cells after 48 hrs by MTT assay; format: functional, cell-based; details: MCF7, 48 h; how it was run: as §2
DU-145 = experiment: Cytotoxicity against human DU145 cells after 48 hrs by MTT assay; format: functional, cell-based; details: DU-145, 48 h; how it was run: as §2
SN12C = experiment: Cytotoxicity against human SN12C cells after 48 hrs by MTT assay; format: functional
ACHN = experiment: Cytotoxicity against human ACHN cells after 48 hrs by MTT assay; format: functional, cell-based; how it was run: as §2
786-0 = experiment: Cytotoxicity against human 786-0 cells after 48 hrs by MTT assay; format: functional; details: 786-0, 48 h
A498 = experiment: Cytotoxicity against human A498 cells after 48 hrs by MTT assay; format: functional; details: A498, 48 h
SK-OV-3 = experiment: Cytotoxicity against human SKOV3 cells after 48 hrs by MTT assay; format: functional; details: SK-OV-3, 48 h
UACC-62 = experiment: Cytotoxicity against human UACC62 cells after 48 hrs by MTT assay; format: functional; details: UACC-62, 48 h
IGROV-1 = experiment: Cytotoxicity against human IGROV1 cells after 48 hrs by MTT assay; format: functional; details: IGROV-1, 48 h
A549 [12] = experiment: Cell cycle arrest at human A549 cells assessed as accumulation at sub G1 phase at 1 uM after 48 hrs by propidium iodide-staining-based FACS flow cytometric analysis (reference value: 1.02%); format: functional
U-251 = experiment: Cytotoxicity against human U251 cells after 48 hrs by MTT assay; format: functional; details: U-251, 48 h
SNB-19 = experiment: Cytotoxicity against human SNB19 cells after 48 hrs by MTT assay; format: functional; details: SNB-19, 48 h
NCI-H460 = experiment: Cytotoxicity against human NCI-H460 cells after 48 hrs by MTT assay; format: functional; details: NCI-H460, 48 h
NCI-H322M = experiment: Cytotoxicity against human NCI-H322M cells after 48 hrs by MTT assay; format: functional
HOP-62 = experiment: Cytotoxicity against human HOP62 cells after 48 hrs by MTT assay; format: functional; details: HOP-62, 48 h
[13] = Cytotoxicity against human EKVX cells after 48 hrs by MTT assay; format: functional
A549 [14] = experiment: Cell cycle arrest at human A549 cells assessed as accumulation at G0/G1 phase at 2 uM after 48 hrs by propidium iodide-staining-based FACS flow cytometric analysis (reference value: 81.33%); format: functional
SR = experiment: Cytotoxicity against human SR cells after 48 hrs by MTT assay; format: functional
K562 = experiment: Cytotoxicity against human K562 cells after 48 hrs by MTT assay; format: functional; details: K562, 48 h
CCRF-CEM = experiment: Cytotoxicity against human CCRF-CEM cells after 48 hrs by MTT assay; format: functional

Row | Compound | Activity (A549 [1]) | Activity (A549 [2]) | Activity (A549 [3]) | Activity (A549 [4]) | Activity (A549 [5]) | Activity (A549 [6]) | Activity (A549 [7]) [%] | Activity (A549 [8]) [%] | Activity (A549 [9]) [%] | Activity (A549 [10]) [%] | Activity (A549 [11]) [%] | pIC50 (HeLa) | GI50 (MDA-MB-468) [µM] | GI50 (T47D) [µM] | GI50 (Hs-578T) [µM] | GI50 (MDA-MB-231) [µM] | GI50 (MCF7) [µM] | pIC50 (MCF7) | GI50 (DU-145) [µM] | pIC50 (DU-145) | also measured
1 | COc1cc(-c2cc(C(=O)Nc3nc4ccccc4s3)nc3cc(-c4ccccc4)nn23)cc(OC)c1OC | Active | Active | Active | Active | Active | Active | 40.05 | 52.45 | 5.9 | 6.32 | 42.29 | 5.15 | 13.9 | 21.4 | 4.7 | 5.6 | 22.4 | 5.54 | 65 | 5.50 | GI50 (SN12C): 85 µM; GI50 (ACHN): 45.7 µM; pIC50 (ACHN): 5.36; GI50 (786-0): 2500 nM; GI50 (A498): 9.2 µM; GI50 (SK-OV-3): 12.5 µM; GI50 (UACC-62): 14.4 µM; GI50 (IGROV-1): 56 µM; Activity (A549 [12]): 11.77%; GI50 (U-251): 5.1 µM; GI50 (SNB-19): 16.7 µM; GI50 (NCI-H460): 29 µM; GI50 (NCI-H322M): 67.5 µM; GI50 (HOP-62): 9.8 µM; GI50 [13]: 42 µM; Activity (A549 [14]): 32.18%; GI50 (SR): 19.7 µM; GI50 (K562): 25 µM; GI50 (CCRF-CEM): 54 µM
2 | O=C(Nc1nc2ccccc2s1)c1cc(-c2ccc(F)cc2)n2nc(-c3ccccc3)cc2n1 | Active | Active | Active | Active | Active | Active | 44.54 | 64.7 | 6.1 | 6.8 | 35.34 | 5.58 | 5.1 | 3.3 | 2.2 | 2.3 | 5.2 | 5.64 | 4.9 | 5.68 | GI50 (SN12C): 6.4 µM; GI50 (ACHN): 2.2 µM; pIC50 (ACHN): 5.46; GI50 (786-0): 2100 nM; GI50 (A498): 1.8 µM; GI50 (SK-OV-3): 2.3 µM; GI50 (UACC-62): 3.7 µM; GI50 (IGROV-1): 4.3 µM; Activity (A549 [12]): 4.01%; GI50 (U-251): 2 µM; GI50 (SNB-19): 5.2 µM; GI50 (NCI-H460): 2.1 µM; GI50 (NCI-H322M): 5.8 µM; GI50 (HOP-62): 2.2 µM; GI50 [13]: 6.6 µM; Activity (A549 [14]): 28.75%; GI50 (SR): 3.9 µM; GI50 (K562): 4.2 µM; GI50 (CCRF-CEM): 1.8 µM
